Laboratory results reported in PubChem BioAssay AID720702 (The Scripps Research Institute Molecular Screening Center, 2013).
The campaign covered roughly 370,000 compounds. About 1,200 (0.32%) were called active. For the sample, actives were picked, then their nearest neighbours and some compounds at random. Values without a mark were called inactive.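 How the source made its calls: active means inhibition above the mean of all tested compounds plus 3 SD, set per campaign (cut at about 25% in these data); inactive means the rest.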

Target: Tyrosyl-DNA phosphodiesterase 2 (Homo sapiens) (UniProt O95551)
Test: human TDP2 enzyme inhibitors, primary screen, biochemical, epi absorbance, recombinant enzyme (AID 720702);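 further: 0% = DMSO with enzyme and 100% = buffer with substrate but no TDP2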
Conditions: recombinant TDP2, T5PNP hydrolysis, p-nitrophenol absorbance 415 nm; at 12.8 µM; active compounds read high
Summary of the method: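 System – recombinant human TDP2 · Amount – 120 nM TDP2 per well · Buffer or medium – Mg2+-containing Tris-HCl buffer, pH 7.5 · Reagent – T5PNP substrate, 5 mM · Dosing – 12.8 µM single point, 1% DMSO · Incubation – 2 h at 37 °C · Measured by – epi absorbance · Read-out basis – percent inhibition · Benchmarks – high control without enzyme, low control DMSO plus TDP2 · Repeats – singlicate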

Sequence of Tyrosyl-DNA phosphodiesterase 2 (Homo sapiens) (O95551 whole entry, looked up): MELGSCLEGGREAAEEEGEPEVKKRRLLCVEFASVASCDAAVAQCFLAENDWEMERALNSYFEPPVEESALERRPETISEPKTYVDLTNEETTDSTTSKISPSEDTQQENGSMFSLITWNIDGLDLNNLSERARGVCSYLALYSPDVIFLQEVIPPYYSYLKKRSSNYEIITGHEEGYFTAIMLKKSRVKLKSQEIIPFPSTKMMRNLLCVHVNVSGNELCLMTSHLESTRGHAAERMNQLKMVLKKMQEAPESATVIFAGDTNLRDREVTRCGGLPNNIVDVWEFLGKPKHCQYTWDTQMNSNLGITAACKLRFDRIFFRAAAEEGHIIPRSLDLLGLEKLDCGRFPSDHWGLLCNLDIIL

| SMILES | inhibition |
| --- | --- |
| Cc1cc(C)c(OCCN2CC(C)OC(C)C2)c(Br)c1 (centres undefined) | 30.7% (active) |
| CC(C)(C)NC(=O)C(c1cccnc1)N(C(=O)c1cnco1)c1ccc(C(C)(C)C)cc1 (centres undefined) | 6.07% |
| Oc1ccc(N=Cc2c(O)ccc3ccccc23)cc1 | 29.3% (active) |
| Cc1ccc(C2=CCN(C)C(=O)N2c2ccc(Cl)cc2)cc1 | 8.05% |
| CSc1nnc(-c2ccncc2)n1CCCN1CCCC1=O | 3.44% |
| O=C(NCCC1=CCCCC1)C1CCN(S(=O)(=O)c2ccc(Cl)s2)CC1 | 6.48% |
| O=C1C2C3C=CC(C4CC34)C2C(=O)N1/N=C/c1ccc(-c2ccccc2[N+](=O)[O-])o1 (centres undefined) | 11.7% |
| C=CCN(C(=O)[C@@H](CCCC)[C@@H](O)c1ccc(Cl)cc1)c1ccccc1 | -12.4% |
| O=C(NCc1ccccc1Cl)C1CCC(CNc2c(N3CCCCC3)c(=O)c2=O)CC1 (centres undefined) | 1.69% |
| O=C1Nc2ccccc2OC1CC(=O)N1CCCCCCC1 (centres undefined) | 4.41% |
| CCSc1nnc(SCC(=O)NNC(=O)c2ccccc2F)s1 | 24.7% (active) |
| O=C(Cn1cnc2ccccc2c1=O)NNC(=O)c1ccccc1F | 4.65% |
| COc1cccc(OC)c1CN(C)C(=O)c1cnccc1C(F)(F)F | -13.4% |
| COc1ccc2c(c1)C(C)=CC(C)(C)N2C(=O)CNCc1ccc2c(c1)OCO2 | 4.77% |
| CCCCN(C)C(=O)c1ccc2c(c1)N(CC)C(=O)c1ccccc1S2(=O)=O | 7.54% |
| C[C@H](C(=O)N(C)c1ccccc1)[C@@H](O)c1ccc2ccccc2c1 | 6.57% |
| C=CCn1c(=S)sc2c(=O)[nH]c(C)nc21 | 0.69% |
| COc1ccc(C)cc1NC(=S)Nc1ccccc1SC | 1.04% |
| CC(C)c1ccc(S(=O)(=O)N2CCC3(CC2)OCCO3)cc1 | 3.95% |
| C=CCN(C)CC#Cc1ccccc1 | -6.66% |
| CCCc1c(C)nc2c(Br)cccc2c1Cl | 3.31% |
| COc1ccc([N+](=O)[O-])cc1C1NN=C(c2cccc3ccccc23)S1 (centres undefined) | 3.04% |
| O=C1Nc2ccc([N+](=O)[O-])cc2C1=Nc1cccc(CO)c1 | 36.9% (active) |
| COC(=O)[C@]12C[C@H](CC(=O)N3CCOCC3)C(=O)N(Cc3ccc(Cl)cc3Cl)C1=C[C@H](COCc1ccccc1)O[C@@H]2C | 12.9% |
| C=C(C)CNC(=O)c1ccc(OC2CCN(C(=O)COC)CC2)cc1 | -0.83% |

| SMILES | inhibition |
| --- | --- |
| C=CCN1CN(S(=O)(=O)c2ccc(OC)cc2)c2nc3ccccc3nc21 | -10.2% |
| COc1ccccc1C1C(C#N)=C(N)Oc2c1c(-c1ccccc1)nn2-c1ccccc1 (centres undefined) | 68.7% (active) |
| COc1ccc(C(=O)NCc2ccc(Cl)cc2)cc1S(=O)(=O)N1CCCC1 | -0.23% |
| COc1ccccc1CN1CCN(C(c2ccccc2)c2ccccc2)CC1 | 25.9% (active) |
| CC1CCN(c2ccc(C(=O)O)cc2NS(=O)(=O)c2ccc(Br)s2)CC1 | 4.53% |
| C[C@H]1[C@H](NC(=O)c2cccc(N(C)C)c2)CC[C@@]23CCCN2C(=O)CCC[C@@H]13 | -4.75% |
| N#C/C(C(=S)Nc1ccccc1)=C1/NN=C(N2CCOCC2)N1c1ccccc1 | 10.7% |
| C[C@@H]1CN([C@@H](C)CO)C(=O)c2cccc(NC(=O)Nc3cccc4ccccc34)c2O[C@H]1CN(C)S(=O)(=O)c1ccccc1F | -6.81% |
| Cc1sc2nc(SCC(=O)c3ccc(O)c(O)c3)n(Cc3ccco3)c(=O)c2c1C | -1.34% |
| Cc1cc(C)c(S(=O)(=O)c2ccc(F)cc2C)c(=O)[nH]1 | 8.26% |
| CC1(OC(=O)C2CCCC2)C(=O)C=C2C=C(c3ccc(C#N)cc3)OC=C2C1=O (centres undefined) | 0.49% |
| c1coc(CCNc2ncnc3ccc(-c4ccc5c(c4)OCO5)cc23)c1 | 0.8% |
| O=C(NC1CC1)c1ccc(-c2ccccc2)cc1 | -8.19% |
| CCOC(=O)c1ccc(NC(=O)c2c(NCc3ccccc3)[nH]c(=O)[nH]c2=O)cc1 | 1.1% |
| CCCCCCCCCCCCN1[C@@H](CC(C)=O)c2cc(F)cc(F)c2S1(=O)=O | 2.78% |
| Cc1cc(C)nc(NC(=S)N2CCN(c3ccc(C(F)(F)F)cn3)CC2)c1 | -1.93% |
| CC(=O)Nc1ccc(S(=O)(=O)NC(C)C(=O)OCCOc2ccc(F)cc2)cc1 (centres undefined) | 3.48% |
| CCOC(=O)c1ccc(Nc2cc3ccccc3c(=O)[nH]2)cc1 | 44.6% (active) |
| CN1c2ccc(C=O)c3c(C=O)ccc(c23)N(C)C1(C)C | 48.6% (active) |
| CCOC(=O)C1=C(C)c2ccccc2OC1C(=O)OCC (centres undefined) | -3.4% |
| COP(=O)(O)CNC(=O)OCc1ccccc1 | -6.21% |
| C=CCN=C1NC(c2ccccc2)C(C(=O)OC)=C(C)N1Cc1ccc(C(F)(F)F)cc1 (centres undefined) | -7.84% |
| O=c1oc2ccccc2c(CNc2ccccc2)c1[N+](=O)[O-] | 40.8% (active) |
| Nc1c(NCCc2ccccc2)c2ccccc2oc1=O | -16.4% |
